Measurements published in ChEMBL document CHEMBL1212938, “Inhibition of mycobacterial replication by pyrimidines possessing various C-5 functionalities and related 2'-deoxynucleoside analogues using in vitro and in vivo models” (J Med Chem, 2010).
In brackets after ≈: the same amount, converted by molar mass.

Columns and labels:
[1] = system: Mycobacterium tuberculosis; test: Antitubercular activity against Mycobacterium bovis BCG at 50 ug/ml after 6 days by microplate alamar blue assay; type: functional; conditions: variant bovis BCG, 144 h
In short: (§1)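 MABA run in 7H9GC medium, with drug diluted from DMSO stocks made at 100× the highest final concentration. Final levels were 100, 50, 10, 5, 2.5 and 1 μg/mL in triplicate, and the experiment was done three times. Inoculum was 2.5 × 10⁵ CFU/mL final. Alamar Blue plus Tween-80 was added once bacteria-only control wells turned pink, from day 6 on, and plates were read visually and by fluorescence after 24 h. Visual MIC is the lowest concentration preventing the blue-to-pink change. Mean percent inhibition was taken relative to bacteria-only and medium-only wells.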

[2] = system: Mycobacterium tuberculosis; test: Antitubercular activity against Mycobacterium bovis BCG at 100 ug/ml after 6 days by microplate alamar blue assay; type: functional; conditions: variant bovis BCG, 144 h; in short: as §1
[3] = system: Mycobacterium tuberculosis; test: Antitubercular activity against Mycobacterium bovis BCG after 6 days by microplate alamar blue assay; type: functional; conditions: variant bovis BCG, 144 h; in short: as §1
[4] = system: Mycobacterium tuberculosis; test: Antitubercular activity against Mycobacterium bovis BCG at 10 ug/ml after 6 days by microplate alamar blue assay; type: functional; conditions: variant bovis BCG, 144 h; in short: as §1
[5] = system: Mycobacterium tuberculosis; test: Antitubercular activity against Mycobacterium bovis BCG at 1 to 5 ug/ml after 6 days by microplate alamar blue assay; type: functional, variant bovis BCG; in short: as §1
[6] = system: Mycobacterium tuberculosis; test: Antitubercular activity against Mycobacterium bovis BCG at 5 ug/ml after 6 days by microplate alamar blue assay; type: functional; conditions: variant bovis BCG, 144 h; in short: as §1
[7] = system: Mycobacterium tuberculosis; test: Antitubercular activity against Mycobacterium bovis BCG at 0.5 to 1 ug/ml after 6 days by microplate alamar blue assay; type: functional, variant bovis BCG; in short: as §1
[8] = system: Mycobacterium tuberculosis; test: Antitubercular activity against Mycobacterium bovis BCG at 1 ug/ml after 6 days by microplate alamar blue assay; type: functional; conditions: variant bovis BCG, 144 h; in short: as §1

**Q.** With `O=c1[nH]cc(C#Cc2ccccc2)c(=O)[nH]1` as the compound, how does the inhibition at 50 µg/mL [1] read?
**A.** Its inhibition at 50 µg/mL is 90%.

**Q.** What about the inhibition at 100 µg/mL [2] of the same compound?
**A.** Its inhibition at 100 µg/mL is 90%.

**Q.** And the MIC50 [3]?
**A.** The MIC50 was no less than 10 µg/mL.

**Q.** And the inhibition at 10 µg/mL [4]?
**A.** Its inhibition at 10 µg/mL is 40%.

**Q.** Which inhibition at 50 µg/mL [1] does the source give for `CCCc1ccc(C#Cc2c[nH]c(=O)[nH]c2=O)cc1` here?
**A.** Its inhibition at 50 µg/mL is 70%.

**Q.** And the “inhibition (INH)” value [5]?
**A.** Its value is 50%.

**Q.** What about the inhibition at 100 µg/mL [2] of the same compound?
**A.** The inhibition at 100 µg/mL was 100%.

**Q.** And the MIC50 [3]?
**A.** The MIC50 was 1 µg/mL (≈ 3.93 µM).

**Q.** And the inhibition at 10 µg/mL [4]?
**A.** Its inhibition at 10 µg/mL is 70%.

**Q.** What does the source list for `CCCCCc1ccc(C#Cc2c[nH]c(=O)[nH]c2=O)cc1`?
**A.** inhibition at 50 µg/mL [1]: 60%; inhibition (INH) [5]: 50%; inhibition at 100 µg/mL [2]: 90%; MIC50 [3]: 1 µg/mL (≈ 3.54 µM); inhibition at 10 µg/mL [4]: 60%

**Q.** `O=c1[nH]cc(C#Cc2ccccn2)c(=O)[nH]1` was tested. Which inhibition at 50 µg/mL [1] did it give?
**A.** Its inhibition at 50 µg/mL is 75%.

**Q.** And the inhibition at 100 µg/mL [2]?
**A.** The inhibition at 100 µg/mL was 90%.

**Q.** And the MIC50 [3]?
**A.** The MIC50 was less than 5 µg/mL.

**Q.** And the inhibition at 5 µg/mL [6]?
**A.** Its inhibition at 5 µg/mL is 60%.

**Q.** And the inhibition at 10 µg/mL [4]?
**A.** Its inhibition at 10 µg/mL is 75%.

**Q.** Which inhibition at 50 µg/mL [1] does the source give for `C(C#Cc1ccccn1)#Cc1ccccn1` here?
**A.** Its inhibition at 50 µg/mL is 100%.

**Q.** What about the “inhibition (INH)” value [7] of the same compound?
**A.** Its value is 80%.

**Q.** And the inhibition at 100 µg/mL [2]?
**A.** Its inhibition at 100 µg/mL is 100%.

**Q.** What about the MIC50 [3] of the same compound?
**A.** Its MIC50 is less than 0.5 µg/mL.

**Q.** What about the inhibition at 10 µg/mL [4] of the same compound?
**A.** Its inhibition at 10 µg/mL is 100%.

**Q.** How did the inhibition at 50 µg/mL [1] turn out when `CCCc1cc2c[nH]c(=O)nc2o1` was run?
**A.** The inhibition at 50 µg/mL was 50%.

**Q.** What about the inhibition at 100 µg/mL [2] of the same compound?
**A.** The inhibition at 100 µg/mL was 90%.

**Q.** What about the MIC50 [3] of the same compound?
**A.** Its MIC50 is 10 µg/mL (≈ 56.1 µM).

**Q.** What about the inhibition at 10 µg/mL [4] of the same compound?
**A.** Its inhibition at 10 µg/mL is 50%.

**Q.** For `CCCCCc1cc2c[nH]c(=O)nc2o1`, which MIC50 [3] is on record?
**A.** Its MIC50 is 100 µg/mL (≈ 485 µM).

**Q.** With `O=c1[nH]c(=O)n([C@H]2C[C@H](O)[C@@H](CO)O2)cc1C#Cc1ccccn1` as the compound, how does the inhibition at 50 µg/mL [1] read?
**A.** Its inhibition at 50 µg/mL is 90%.

**Q.** What about the “inhibition (INH)” value [5] of the same compound?
**A.** Its value is 50%.

**Q.** What about the inhibition at 100 µg/mL [2] of the same compound?
**A.** The inhibition at 100 µg/mL was 50%.

**Q.** What about the MIC50 [3] of the same compound?
**A.** The MIC50 was 1 µg/mL (≈ 3.04 µM).

**Q.** What about the inhibition at 10 µg/mL [4] of the same compound?
**A.** The inhibition at 10 µg/mL was 80%.

**Q.** `Nc1nc(=O)n([C@H]2C[C@H](O)[C@@H](CO)O2)cc1C#Cc1ccccn1` was tested. Which inhibition at 50 µg/mL [1] did it give?
**A.** Its inhibition at 50 µg/mL is 90%.

**Q.** What about the “inhibition (INH)” value [5] of the same compound?
**A.** The value was 50%.

**Q.** What about the inhibition at 100 µg/mL [2] of the same compound?
**A.** Its inhibition at 100 µg/mL is 90%.

**Q.** And the MIC50 [3]?
**A.** Its MIC50 is 1 µg/mL (≈ 3.05 µM).

**Q.** What about the inhibition at 10 µg/mL [4] of the same compound?
**A.** The inhibition at 10 µg/mL was 80%.

**Q.** Which MIC50 [3] does the source give for `N[C@@H]1CONC1=O` [CYCLOSERINE] here?
**A.** Its MIC50 is 5 µg/mL (≈ 49 µM).

**Q.** What about the inhibition at 5 µg/mL [6] of the same compound?
**A.** The inhibition at 5 µg/mL was 50%.

**Q.** What about the inhibition at 10 µg/mL [4] of the same compound?
**A.** Its inhibition at 10 µg/mL is 71%.

**Q.** What does the source list for `NNC(=O)c1ccncc1` [ISONIAZID]?
**A.** inhibition at 1 µg/mL [8]: 100%; MIC50 [3]: < 1 µg/mL

**Q.** How did the inhibition at 1 µg/mL [8] turn out when `CO[C@H]1/C=C/O[C@@]2(C)Oc3c(C)c(O)c4c(O)c(c(/C=N/N5CCN(C)CC5)c(O)c4c3C2=O)NC(=O)/C(C)=C\C=C\[C@H](C)[C@H](O)[C@@H](C)[C@@H](O)[C@@H](C)[C@H](OC(C)=O)[C@@H]1C` [RIFAMPIN] was run?
**A.** Its inhibition at 1 µg/mL is 100%.

**Q.** What about the MIC50 [3] of the same compound?
**A.** Its MIC50 is less than 1 µg/mL.
